Assay results taken from ChEMBL document CHEMBL1157420, “2-phenyl-4-piperazinylbenzimidazoles: orally active inhibitors of the gonadotropin releasing hormone (GnRH) receptor” (Bioorg Med Chem, 2008).
Converted amounts (≈) assume the structure as drawn.

Experiments:
[1] = target: T1, Gonadotropin-releasing hormone receptor (Homo sapiens) (UniProt P30968); assay: Displacement of [125I]-(D-Trp6)LHRH from human recombinant GnRH receptor at 10 uM
T1 sequence (whole entry): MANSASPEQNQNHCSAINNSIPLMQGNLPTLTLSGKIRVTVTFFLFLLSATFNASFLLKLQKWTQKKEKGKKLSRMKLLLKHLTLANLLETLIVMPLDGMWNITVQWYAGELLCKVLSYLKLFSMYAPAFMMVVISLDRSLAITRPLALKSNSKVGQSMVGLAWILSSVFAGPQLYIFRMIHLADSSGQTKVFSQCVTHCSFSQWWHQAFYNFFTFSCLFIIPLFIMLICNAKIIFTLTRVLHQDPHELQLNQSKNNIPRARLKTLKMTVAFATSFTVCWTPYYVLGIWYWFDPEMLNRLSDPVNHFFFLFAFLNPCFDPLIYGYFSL
Procedure, shortened: (§1)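 Membranes from recombinant cells expressing human or rat GnRH receptor, made in 25 mM Tris-Cl pH 7.4 with 0.1% sodium azide and 0.1% BSA. 50 μg protein incubated with about 50,000 cpm 125I-(D-Trp6)-LHRH for 2 h at 4 °C, with increasing unlabeled competitor. Filtered on BSA-presoaked glass-fiber filters, washed twice, counted by gamma counter. Percent inhibition and IC50 derived.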

[2] = target: T2, Gonadotropin-releasing hormone receptor (Homo sapiens, UniProt P30968); assay: Displacement of [125I]-(D-Trp6)LHRH from human recombinant GnRH receptor; procedure, shortened: as §1
T2 sequence (P30968 whole entry): T1 sequence (whole entry)

[3] = target: T3, Gonadotropin-releasing hormone receptor (Rattus norvegicus, UniProt P30969); assay: Displacement of [125I]-(D-Trp6)LHRH from rat recombinant GnRH receptor; procedure, shortened: as §1
T3 sequence (P30969 whole entry): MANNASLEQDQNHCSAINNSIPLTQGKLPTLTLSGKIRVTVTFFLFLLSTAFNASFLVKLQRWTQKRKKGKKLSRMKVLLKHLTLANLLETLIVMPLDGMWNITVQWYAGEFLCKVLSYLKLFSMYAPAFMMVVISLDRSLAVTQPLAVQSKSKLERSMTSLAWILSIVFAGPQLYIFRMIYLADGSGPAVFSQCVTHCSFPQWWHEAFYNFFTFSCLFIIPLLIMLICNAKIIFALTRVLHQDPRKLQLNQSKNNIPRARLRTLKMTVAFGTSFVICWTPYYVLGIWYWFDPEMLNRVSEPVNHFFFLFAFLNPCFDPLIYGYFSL

[4] = target: T2, Gonadotropin-releasing hormone receptor; assay: Antagonist activity at human recombinant GnRH receptor assessed as reduction in (D-Trp6)LHRH-induced myo-(1,2)-[3H]inositol production; format: functional
Procedure, shortened: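 Recombinant cells expressing human GnRH receptor, pre-labeled with myo-(1,2)-3H-inositol, incubated 1 h in medium with lithium chloride and D-Trp6-LHRH, with or without antagonist. Cells then lysed and labeled inositol phosphates separated from inositol by […] and counted. Run in triplicate, repeated in three independent experiments; IC50 derived.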

[5] = target: T4, 5-hydroxytryptamine receptor 1A (Homo sapiens) (UniProt P08908); assay: Binding affinity to 5HT1A receptor at 10 uM
T4 sequence (whole entry): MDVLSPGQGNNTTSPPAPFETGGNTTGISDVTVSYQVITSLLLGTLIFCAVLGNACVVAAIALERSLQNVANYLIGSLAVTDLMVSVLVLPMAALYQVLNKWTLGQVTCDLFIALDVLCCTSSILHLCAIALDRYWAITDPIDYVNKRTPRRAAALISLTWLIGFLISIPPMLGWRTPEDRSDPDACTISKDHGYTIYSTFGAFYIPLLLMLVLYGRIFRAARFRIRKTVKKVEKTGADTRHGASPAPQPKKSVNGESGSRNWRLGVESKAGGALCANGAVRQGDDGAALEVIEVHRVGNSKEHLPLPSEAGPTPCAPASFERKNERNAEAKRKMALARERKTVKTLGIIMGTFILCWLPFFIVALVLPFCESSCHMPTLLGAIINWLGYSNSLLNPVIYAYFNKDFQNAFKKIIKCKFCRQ

[6] = target: T3, Gonadotropin-releasing hormone receptor; assay: Antagonist activity at […] GnRH receptor in CO2 asphyxiated rat primary pituitary cells assessed as reduction in (D-Trp6)LHRH-induced LH release; format: functional, cell-based, Pituitary gland cell
Procedure, shortened: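 Anterior pituitaries from adult rats were minced, dissociated and plated at 30,000 cells/well in DMEM with 25 mM Hepes and 10% FBS, then cultured 72 h at 37 °C, 5% CO2. After washing, cells were treated 3 h in 0.1% BSA medium with an antagonist dose response plus an ED50 concentration of D-Trp6-LHRH. LH in medium measured by RIA; cell toxicity checked by CellTiter-Glo.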

[7] = target: T5, Alpha-1A adrenergic receptor (Homo sapiens) (UniProt P35348); assay: Binding affinity to alpha1 adrenergic receptor at 10 uM
T5 sequence (whole entry): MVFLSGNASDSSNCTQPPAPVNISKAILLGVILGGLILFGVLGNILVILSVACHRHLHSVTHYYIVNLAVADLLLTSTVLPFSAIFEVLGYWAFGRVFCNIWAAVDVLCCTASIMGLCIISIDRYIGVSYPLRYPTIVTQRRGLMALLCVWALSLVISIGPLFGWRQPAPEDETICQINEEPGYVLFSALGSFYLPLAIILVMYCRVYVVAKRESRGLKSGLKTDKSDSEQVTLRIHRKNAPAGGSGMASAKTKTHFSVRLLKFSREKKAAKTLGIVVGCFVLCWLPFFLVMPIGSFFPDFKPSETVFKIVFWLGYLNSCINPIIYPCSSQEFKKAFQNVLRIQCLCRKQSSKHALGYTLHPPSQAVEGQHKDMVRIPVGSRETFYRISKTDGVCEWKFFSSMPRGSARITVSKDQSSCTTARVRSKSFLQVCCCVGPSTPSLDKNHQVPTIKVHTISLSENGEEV

[8] = target: T6, 5-hydroxytryptamine receptor 1A (Homo sapiens, UniProt P08908); assay: Binding affinity to human 5HT1A receptor
T6 sequence (P08908 whole entry): T4 sequence (whole entry)

[9] = AUC (0 to infinity) in rat at 10 mg/kg, po; format: ADME, organism-based; set-up: dose 10 mg/kg, route oral, time infinity; settings: plasma
[10] = AUC (0 to infinity) in rat at 1.0 mg/kg, iv; format: ADME, organism-based; set-up: time infinity, dose 1 mg/kg, route intravenous; settings: plasma
[11] = Metabolic stability in rat liver microsomes assessed as half life; format: ADME, Microsome
[12] = Volume of distribution at steady state in rat at 1.0 mg/kg, iv; format: ADME, organism-based; set-up: dose 1 mg/kg, route intravenous; settings: in vivo, read-out: Vdss
[13] = Cmax in rat at 10 mg/kg, po; format: ADME, organism-based; set-up: dose 10 mg/kg, route oral; settings: in vivo
[14] = Membrane permeability by PAMPA assay; format: ADME; settings: read-out: permeability
[15] = Tmax in rat at 10 mg/kg, po; format: ADME, organism-based; set-up: dose 10 mg/kg, route oral; settings: in vivo
[16] = Half life in rat plasma at 1.0 mg/kg, iv; format: ADME, organism-based; set-up: dose 1 mg/kg, route intravenous
[17] = Half life in rat plasma at 10 mg/kg, po; format: ADME, organism-based; set-up: dose 10 mg/kg, route oral
[18] = Bioavailability in rat at 10 mg/kg, po; format: ADME, organism-based; settings: in vivo
[19] = Solubility of compound at pH 7.4; format: physicochemical; settings: buffer
[20] = Plasma clearance in rat at 1.0 mg/kg, iv; format: ADME, organism-based; set-up: dose 1 mg/kg, route intravenous

Compound | Activity [1] [%] | IC50 [2] [nM] | IC50 [3] [nM] | IC50 [4] [nM] | further results
CC(C)(C)c1ccc(-c2nc3c(N4CCN(Cc5ccccc5)CC4)cccc3[nH]2)cc1 | 6 |  |  |  | 
S=c1[nH]c2cccc(OCCN3CCN(c4cccc5nccnc45)CC3)c2[nH]1 | 1 |  |  |  | 
CCc1ccc(-c2nc3c(N4CCN(CCOc5cccc6nc(C(F)(F)F)[nH]c56)CC4)cccc3[nH]2)cc1 |  | 220 | 5200 | 2300 | 
O=C(COc1cccc2[nH]c(=S)[nH]c12)N1CCN(c2cccc3[nH]c(C(F)(F)F)nc23)CC1 | 24 |  |  |  | 
Cc1ccc(-c2nc3c(N4CCN(CCOc5cccc6[nH]c(=S)[nH]c56)CC4)cccc3[nH]2)c(C)c1 |  | 1200 |  |  | 
FC(F)(F)c1nc2c(N3CCN(Cc4cccc5[nH]c(=S)[nH]c45)CC3)cccc2[nH]1 |  | 580 | 51000 | 3400 | 
FC(F)(F)c1nc2c(N3CCN(CCCc4cccc5nc(C(F)(F)F)[nH]c45)CC3)cccc2[nH]1 | 42 |  |  |  | 
CC(C)(C)c1ccc(-c2nc3c(N4CCN(Cc5cccc6[nH]c(=S)[nH]c56)CC4)cccc3[nH]2)cc1 |  | 6.2 | 110 | 14 | Activity [5]: 5%; IC50 [6]: 240 nM; Activity [7]: 7%
FC(F)(F)c1nc2c(N3CCN(CCCOc4cccc5[nH]c(=S)[nH]c45)CC3)cccc2[nH]1 |  | 3300 |  |  | Ki [8]: 2.3 nM
FC(F)(F)c1nc2c(N3CCN(CCc4cccc5nc(C(F)(F)F)[nH]c45)CC3)cccc2[nH]1 | 26 |  |  |  | 
O=c1[nH]c2cccc(N3CCN(CCOc4cccc5[nH]c(=S)[nH]c45)CC3)c2[nH]c1=O | 9 |  |  |  | 
FC(F)(F)c1nc2c(N3CCN(CCc4cccc5[nH]c(=S)[nH]c45)CC3)cccc2[nH]1 | 51 |  |  |  | 
CC(C)(C)c1ccc(-c2nc3c(N4CCN(Cc5c[nH]c(=O)[nH]c5=O)CC4)cccc3[nH]2)cc1 |  | 5.5 | 32 | 9.4 | AUC(0-inf) [9]: 200 ng·h/mL; AUC(0-inf) [10]: 355 ng·h/mL; half-life [11]: 0.5 h; Vd [12]: 3.1 L/kg; Cmax [13]: 19 ng/mL; Papp [14]: 0.6 ×10⁻⁶ cm/s; Tmax [15]: 1.8 h; half-life [16]: 3.5 h; IC50 [6]: 41 nM; half-life [17]: 5.8 h; bioavailability [18]: 5%; solubility [19]: 25 µg/mL (≈ 54.5 µM); clearance [20]: 47 mL/min/kg
Cc1nc2c(N3CCN(CCOc4cccc5[nH]c(=S)[nH]c45)CC3)cccc2[nH]1 | 10 |  |  |  | 
CC(C)(C)c1ccc(-c2nc3c(N4CCN(CCOc5cccc6nc(C(F)(F)F)[nH]c56)CC4)cccc3[nH]2)cc1 |  | 50 | 710 | 1200 | 
CC(C)(C)c1ccc(-c2nc3c(N4CCN(Cc5ccc6ccccc6c5)CC4)cccc3[nH]2)cc1 | 7 |  |  |  | 
O=c1[nH]c2cccc(N3CCN(CCOc4cccc5[nH]c(=S)[nH]c45)CC3)c2[nH]1 | 6 |  |  |  | 
CC(C)(C)c1ccc(-c2nc3c(N4CCN(Cc5cccc6[nH]c(=O)c(=O)[nH]c56)CC4)cccc3[nH]2)cc1 |  | 5.7 | 72 | 24 | IC50 [6]: 480 nM
